Laboratory results reported in PubChem BioAssay.
The source made the active and inactive calls.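 Rule for the calls, unless noted: active = inhibition at or above 50% relative to wild type and mutant plate controls; inactive = inhibition below 50%.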

Tests used:
[1] = inhibitors of TNFa-induced NFkB p65 translocation, primary screen, imaging, HUVEC, MLSMR starter and 10KST1 sets (AID 438;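 active = inhibition above 20% together with a positive visual image hit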;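 note: compound added about 3h40 before a 20 min TNFalpha stimulation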;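 for inhibition: signal is the nuclear over cytoplasmic p65 intensity ratio per well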); settings: HUVEC TNFa-induced p65 nuclear translocation; cell count: measured here: nuclei count (cytotoxicity indicator), at 2.08 µM; inhibition: at 2 µM, stronger effect = higher value, 0% TNFa-plus-vehicle, 100% no-TNFa wells
[2] = endothelial E-selectin expression blockers – imaging, HUVEC, immunofluorescence, MLSMR starter and 10KST1 sets, primary screen (AID 487;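 active = visually confirmed hit in the image check and inhibition above 20%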;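 for inhibition: signal is fraction of cell area covered by stained E-selectin grains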;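 for nuclei count: 100% = median nuclei count of all wells on the same plate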); settings: HUVEC TNFalpha-induced E-selectin immunofluorescence imaging, at 2 µM; inhibition: stronger effect = higher value; nuclei count: measured here: cell number, toxicity
[3] = Primary imaging screen for DUSP6 inhibitors that restore phospho-Erk in transfected HeLa cells, chemical complementation (AID 609;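 active = compounds giving at least 50% inhibition in the cell-based MKP-3 phosphatase rescue imaging test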;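 for inhibition: phospho-Erk level distribution per well compared with pooled transfected vehicle control wells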); settings: HeLa MKP-3 transfected, phospho-Erk imaging KS statistic, at 10 µM, cells stimulated with TPA for 15 min
[4] = target: Dual specificity protein phosphatase 6 (Homo sapiens) (UniProt Q16828); experiment: as above; settings: HeLa MKP-3 transfected, phospho-Erk imaging KS statistic; at 10 µM; stronger effect = higher value; cells stimulated with TPA for 15 min
Sequence of Dual specificity protein phosphatase 6 (Homo sapiens) (Q16828 whole entry, looked up): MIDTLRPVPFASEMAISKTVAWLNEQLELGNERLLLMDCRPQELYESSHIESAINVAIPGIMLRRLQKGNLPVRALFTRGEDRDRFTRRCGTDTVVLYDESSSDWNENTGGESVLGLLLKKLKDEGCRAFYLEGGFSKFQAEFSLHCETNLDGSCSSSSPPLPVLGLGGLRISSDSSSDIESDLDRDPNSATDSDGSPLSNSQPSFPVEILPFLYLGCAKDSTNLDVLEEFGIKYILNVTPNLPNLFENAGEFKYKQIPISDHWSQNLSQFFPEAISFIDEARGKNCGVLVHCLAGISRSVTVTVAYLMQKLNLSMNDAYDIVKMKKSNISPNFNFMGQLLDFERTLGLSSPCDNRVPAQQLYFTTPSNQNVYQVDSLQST

[5] = target: Voltage-gated potassium channel subunit beta-2 (Rattus norvegicus) (UniProt P62483); experiment: inhibitors of rat Kvbeta2 reductase activity – biochemical, NADPH fluorescence, primary screen (AID 622;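 active = fluorescence slope higher than the sample average by over 3 SD, cut at about -0.22 in these data, passing the limit was not always enough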;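 note: slope of raw intensity against log time taken from 70 to 1610 s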); settings: recombinant KvBeta, 4-cyanobenzaldehyde reduction, at 10 µM, stronger effect = higher value
Sequence of Voltage-gated potassium channel subunit beta-2 (Rattus norvegicus) (P62483 whole entry, looked up): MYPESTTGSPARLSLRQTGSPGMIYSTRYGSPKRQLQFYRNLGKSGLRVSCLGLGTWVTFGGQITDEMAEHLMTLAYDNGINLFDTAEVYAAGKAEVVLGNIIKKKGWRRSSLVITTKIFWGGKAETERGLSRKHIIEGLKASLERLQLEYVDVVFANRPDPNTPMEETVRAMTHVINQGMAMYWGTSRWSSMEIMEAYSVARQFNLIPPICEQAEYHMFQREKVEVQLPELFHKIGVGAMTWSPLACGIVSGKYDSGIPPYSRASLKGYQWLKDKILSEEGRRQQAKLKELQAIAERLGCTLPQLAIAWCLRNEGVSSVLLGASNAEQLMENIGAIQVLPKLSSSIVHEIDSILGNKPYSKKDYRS

[6] = target: Voltage-gated potassium channel subunit beta-2 (Rattus norvegicus) (UniProt P62483); experiment: enhancers of rat Kvbeta2 NADPH turnover – biochemical, NADPH fluorescence, primary screen (AID 623;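 active = NADPH fluorescence slope more negative than the mean of all samples by about 3 SD, 99.7% confidence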;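 note: fluorescence intensity change per second fitted from 20 to 320 s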); settings: Recombinant KvBeta, NADPH fluorescence decrease slope, 10 min; at 10 µM; stronger effect = lower value
[7] = target: Alpha-2C adrenergic receptor (Homo sapiens) (UniProt P18825); experiment: compounds altering alpha2C-coupled GIRK flux – cell-based, HEK293 alpha2C/GIRK1/2, thallium flux, primary screen (AID 624;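 active = fluorescence slope after compound addition differing from the mean of all screened samples at 99.7% confidence, in either direction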;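 note: slope of fluorescence ratio to pre-addition baseline per second over 15 to 24 s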); settings: thallium flux BTC fluorescence, at 10 µM, actives lie on both sides
Sequence of Alpha-2C adrenergic receptor (Homo sapiens) (P18825 whole entry, looked up): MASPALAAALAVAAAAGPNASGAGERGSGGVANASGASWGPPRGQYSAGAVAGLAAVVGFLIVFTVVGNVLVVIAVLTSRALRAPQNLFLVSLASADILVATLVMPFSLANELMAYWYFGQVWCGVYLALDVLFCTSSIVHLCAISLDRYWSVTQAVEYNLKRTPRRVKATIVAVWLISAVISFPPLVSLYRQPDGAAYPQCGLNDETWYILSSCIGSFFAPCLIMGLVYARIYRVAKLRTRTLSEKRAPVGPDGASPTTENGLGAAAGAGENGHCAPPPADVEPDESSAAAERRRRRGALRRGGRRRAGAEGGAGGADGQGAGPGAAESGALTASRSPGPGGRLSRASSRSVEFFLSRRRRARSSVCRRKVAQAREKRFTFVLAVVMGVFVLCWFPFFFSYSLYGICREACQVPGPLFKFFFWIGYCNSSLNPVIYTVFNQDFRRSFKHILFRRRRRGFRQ

[8] = inhibitors of larval lipid processing in zebrafish, primary screen, whole organism, PED6 fluorescence, gall bladder and intestine (AID 686;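 active = a full or partial loss of lipid-probe fluorescence in the fish gall bladder, intestine or both, judged by eye; inactive = no fluorescence loss, or compound toxic to the fish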;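 note: larvae 5 to 7 days old with five fish per well; signal comes from phospholipase A2 cleavage of quenched PED6 carried via bile; overnight exposure to compound and PED6 before scoring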); settings: Zebrafish larvae PED6 lipid processing, fluorescence scoring; screened at 20 µM (by protocol)
In short: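 system = live zebrafish larvae aged 5-7 days, whole organism | probe or stimulus = ingested quenched lipid PED6 at 100 nM | doses = 20 µM single dose | timing = overnight exposure | detection = fluorescence microscopy with visual scoring of gall bladder and intestine | read-out = visual per-well fluorescence inhibition score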

[9] = loss of swimming-algae plug formation – whole organism, Chlamydomonas reinhardtii, WT vs cilia-less mutant, absorbance, 96-well, primary screen (AID 463189); settings: Chlamydomonas reinhardtii gravitaxis, OD600 absorbance, 2 days; at 10 µM; stronger effect = higher value;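 note: 0% = wild type cc124 cells in DMSO and 100% = ciliumless bld1 mutant cells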
[10] = measured here: cell density z-score
[11] = measured here: nuclear c-Myc green intensity z-score
[12] = measured here: nuclear pErk red intensity z-score, stronger effect = higher value

Row | SMILES | cell count [1] | inhibition [1] | inhibition [2] | nuclei count [2] [%] | z-score [3, 10] | z-score [3, 11] | z-score [3, 12] | inhibition [4] | fluorescence slope [5] | NADPH fluorescence slope [6] | slope [7] | outcome [8] | inhibition [9]
1 | CCSc1nc(N)c2c3c(sc2n1)CCC3 | 602 | -14.1% (inactive) | -20.6% (inactive) | 146 | 0.476 | 0.818 | 0.254 | 7.7% (inactive) | -0.408 (inactive) | -4.9e-05 (inactive) | 0.00637 (inactive) | inactive | -5.03% (inactive)
2 | CCN(CC)CCCN1C(=O)C(O)=C(C(=O)c2ccc(C)o2)C1c1ccc(C)o1 (centres undefined) | 581 | -17.5% (inactive) | -104% (inactive) | 153 | 0.106 | 0.341 | 0.337 | -2.47% (inactive) | -0.485 (inactive) | -5.2e-05 (inactive) | 0.00555 (inactive) | inactive | 4.2% (inactive)
3 | N#Cc1c(SCC(N)=O)nsc1SCc1ccc(Cl)cc1 | 633 | -17.9% (inactive) | -60.5% (inactive) | 148 | 0.999 | -1.2 | -0.0749 | 17.7% (inactive) | -0.406 (inactive) | -1.2e-05 (inactive) | 0.00612 (inactive) | inactive | 26.4% (inactive)
4 | O=C(O)C1CC=CCC1C(=O)N1CCN(c2nc(-c3ccccc3)c3ccccc3n2)CC1 (centres undefined) | 373 | -16.9% (inactive) | -48.5% (inactive) | 165 | -1.19 | 1.08 | 0.0489 | -5.26% (inactive) | -0.305 (inactive) | -7.9e-05 (inactive) | 0.00497 (inactive) | inactive | 28.5% (inactive)
5 | Cc1cc(C)c(NC(=O)OCCN2CCOCC2)c(C)c1 | 581 | -17.3% (inactive) | -82.2% (inactive) | 168 | -0.0769 | -0.6 | 1.06 | 3.56% (inactive) | -0.468 (inactive) | -7.1e-05 (inactive) | 0.00577 (inactive) | inactive | 19.8% (inactive)
6 | O=C(c1ccc(F)cc1)N1CCC(N2CCCCCC2)CC1 | 392 | -0.5% (inactive) | -100% (inactive) | 138 | -0.0132 | 0.516 | -0.618 | 15.1% (inactive) | -0.395 (inactive) | -7.7e-06 (inactive) | 0.00694 (inactive) | inactive | 43.9% (inactive)
7 | CCn1cc(C(=O)NCCCN(C)C)c(=O)c2cc(F)c(N3CCN(C)CC3)cc21 | 360 | -2.8% (inactive) | -88% (inactive) | 130 | -0.583 | 1.7 | -0.542 | -7.28% (inactive) | -0.286 (inactive) | -5e-06 (inactive) | 0.00472 (inactive) | inactive | 22% (inactive)
8 | Clc1cccc(-c2nn3c(-c4cccc(Cl)c4)nnc3s2)c1 | 612 | -7.8% (inactive) | -20.4% (inactive) | 169 | 1.02 | 1.46 | -0.806 | -4.27% (inactive) | -0.412 (inactive) | -0.000162 (inactive) | 0.00698 (inactive) | inactive | 14.4% (inactive)
9 | COc1ccccc1-c1nnc2sc(C3CCCCC3)nn12 | 531 | -12.5% (inactive) | -318% (inactive) | 161 | -0.671 | 0.45 | 0.848 | -0.674% (inactive) | -0.405 (inactive) | -0.000298 (inactive) | 0.00423 (inactive) | active; no signal in intestine only | 11.6% (inactive)
10 | COc1ccc(OC)c(NC(=O)CSC2=C(C#N)C(c3ccco3)C3=C(CCCC3=O)N2)c1 (centres undefined) | 356 | -6.8% (inactive) | -37.1% (inactive) | 141 | -0.66 | -0.0626 | 0.62 | -6.59% (inactive) | -0.404 (inactive) | -0.000112 (inactive) | 0.00599 (inactive) | inactive | 20.2% (inactive)
11 | Cc1ccc2c(=O)c(CN(C)C3CCN(C)CC3)c(C)[nH]c2c1C | 498 | -21.3% (inactive) | -40.5% (inactive) | 142 | 0.488 | 0.313 | -0.364 | 1.12% (inactive) | -0.491 (inactive) | -4.5e-05 (inactive) | 0.00468 (inactive) | inactive | 1.23% (inactive)
12 | Fc1ccccc1-c1nc(N2CCCCC2)c2ccccc2n1 | 364 | -8.4% (inactive) | -149% (inactive) | 173 | 1.66 | 0.183 | -1.27 | 6.04% (inactive) | -0.447 (inactive) | -5.7e-06 (inactive) | 0.00522 (inactive) | inactive | 140% (active)
13 | Clc1ccc(SCc2cn3ccsc3n2)cc1 | 516 | -11.3% (inactive) | -61.5% (inactive) | 170 | -0.751 | 0.432 | -0.146 | -11% (inactive) | -0.476 (inactive) | -0.000195 (inactive) | 0.0044 (inactive) | inactive | 31.1% (inactive)
